17 molecules from ChEMBL document CHEMBL4130635, “2,4-Diaminoquinazolines as Dual Toll-like Receptor (TLR) 7/8 Modulators for the Treatment of Hepatitis B Virus” (J Med Chem, 2018) can be followed below.

Series [1] deals with T1, Toll-like receptor 7 (Homo sapiens) (UniProt Q9NYK1).
T1 sequence (whole entry): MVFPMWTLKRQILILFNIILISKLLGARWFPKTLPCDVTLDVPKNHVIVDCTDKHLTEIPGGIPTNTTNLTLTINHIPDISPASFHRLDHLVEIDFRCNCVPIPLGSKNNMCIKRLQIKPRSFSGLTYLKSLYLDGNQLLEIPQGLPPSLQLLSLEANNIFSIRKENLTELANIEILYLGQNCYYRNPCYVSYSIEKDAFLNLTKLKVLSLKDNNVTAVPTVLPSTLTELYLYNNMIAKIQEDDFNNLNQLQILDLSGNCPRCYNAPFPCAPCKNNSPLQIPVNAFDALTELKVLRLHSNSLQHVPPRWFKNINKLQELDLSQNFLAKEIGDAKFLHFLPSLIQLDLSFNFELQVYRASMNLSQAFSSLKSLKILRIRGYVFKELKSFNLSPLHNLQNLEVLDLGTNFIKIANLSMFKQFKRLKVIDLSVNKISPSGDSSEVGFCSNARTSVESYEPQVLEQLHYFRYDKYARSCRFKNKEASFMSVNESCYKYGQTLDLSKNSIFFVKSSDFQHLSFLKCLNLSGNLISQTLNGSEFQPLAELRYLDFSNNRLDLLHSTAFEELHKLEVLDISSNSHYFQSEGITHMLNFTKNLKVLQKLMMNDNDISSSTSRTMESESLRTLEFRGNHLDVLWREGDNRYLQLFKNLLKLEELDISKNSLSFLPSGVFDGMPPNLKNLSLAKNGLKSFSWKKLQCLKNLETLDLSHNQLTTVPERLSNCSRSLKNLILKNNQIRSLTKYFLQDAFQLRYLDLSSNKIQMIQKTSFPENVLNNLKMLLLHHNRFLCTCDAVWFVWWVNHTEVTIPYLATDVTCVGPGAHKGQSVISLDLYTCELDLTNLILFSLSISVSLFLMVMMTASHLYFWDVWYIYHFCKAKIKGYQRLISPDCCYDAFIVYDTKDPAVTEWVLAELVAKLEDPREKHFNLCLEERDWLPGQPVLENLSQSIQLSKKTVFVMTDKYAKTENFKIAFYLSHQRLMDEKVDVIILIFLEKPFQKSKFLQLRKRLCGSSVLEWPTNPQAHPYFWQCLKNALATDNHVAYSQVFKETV
The experiment in a line: Agonist activity at human TLR7 expressed in HEK293 cells assessed as induction of receptor activation incubated for 6 hrs by NF-kappaB-luciferase reporter gene assay. The class given is cell-based. An outline of the steps:
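HEK cell-based assay using a wild-type TLR7 expression vector; a parallel TLR8 vector construct served for selectivity. Results are expressed as lowest effective concentration (LEC), averaged over independent experiments where determined two or more times. A separate HEK 293 cytotoxicity (TOX) assay gave CC50 alongside.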
(In general: Reporter assays use an easily measured gene product as a stand-in for the process of interest.)

In series [2] the target is T2, Toll-like receptor 8 (Homo sapiens) (UniProt Q9NR97).
T2 sequence (whole entry): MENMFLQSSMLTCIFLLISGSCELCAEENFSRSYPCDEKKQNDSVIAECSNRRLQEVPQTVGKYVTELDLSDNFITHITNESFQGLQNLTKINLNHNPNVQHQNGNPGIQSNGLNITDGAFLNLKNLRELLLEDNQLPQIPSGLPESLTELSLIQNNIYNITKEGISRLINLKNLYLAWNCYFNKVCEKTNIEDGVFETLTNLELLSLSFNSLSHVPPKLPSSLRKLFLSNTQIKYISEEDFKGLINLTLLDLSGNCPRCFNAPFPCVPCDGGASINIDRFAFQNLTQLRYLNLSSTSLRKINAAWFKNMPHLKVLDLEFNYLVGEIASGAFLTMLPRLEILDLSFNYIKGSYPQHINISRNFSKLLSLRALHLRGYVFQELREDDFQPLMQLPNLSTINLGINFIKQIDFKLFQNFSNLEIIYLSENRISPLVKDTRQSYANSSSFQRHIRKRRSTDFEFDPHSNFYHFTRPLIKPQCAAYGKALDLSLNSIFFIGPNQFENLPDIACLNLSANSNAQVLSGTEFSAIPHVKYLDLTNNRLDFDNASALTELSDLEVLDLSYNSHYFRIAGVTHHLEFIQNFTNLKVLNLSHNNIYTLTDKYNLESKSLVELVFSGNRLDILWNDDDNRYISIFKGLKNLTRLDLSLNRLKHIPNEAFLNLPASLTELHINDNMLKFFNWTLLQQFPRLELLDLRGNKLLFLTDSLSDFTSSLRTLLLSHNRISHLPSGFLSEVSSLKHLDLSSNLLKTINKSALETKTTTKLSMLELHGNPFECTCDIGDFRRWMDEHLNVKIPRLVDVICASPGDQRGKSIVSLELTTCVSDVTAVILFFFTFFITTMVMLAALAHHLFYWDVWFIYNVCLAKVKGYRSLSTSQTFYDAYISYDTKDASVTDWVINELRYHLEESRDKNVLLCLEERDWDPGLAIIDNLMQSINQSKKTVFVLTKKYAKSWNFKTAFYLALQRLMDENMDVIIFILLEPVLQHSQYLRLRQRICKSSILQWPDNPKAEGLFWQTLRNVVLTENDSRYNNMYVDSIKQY
The experiment in a line: Agonist activity at human TLR8 expressed in HEK293 cells assessed as induction of receptor activation incubated for 6 hrs by NF-kappaB-luciferase reporter gene assay. The class given is cell-based.

In series [3] the target is T1, Toll-like receptor 7 (Homo sapiens). The series can be described thus: Agonist activity at TLR7 in human PBMC assessed as suppression of HCV replicon replication in human HuH7 luc/neo cells harboring RNA encoding bicistronic expression construct comprising wild type HCV type 1b NS3-NS5B regions exposed to conditioned media from compound treated PBMCs after 24 hrs by luciferase reporter gene assay. The class given is cell-based. In short, it runs like this: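 Human PBMCs were incubated with compound. Their medium was then transferred onto an HCV replicon system, so the antiviral read-out reflects interferon and cytokines the PBMCs induced. Values are reported as lowest effective concentration (LEC), averaged when determined in two or more independent experiments.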
On the technique in general: A replicon is a self-replicating genome or part of one, used to study replication in cells.

Series [4] can be described thus: Cytotoxicity against HEK293 cells assessed as reduction in cell viability after 6 hrs by ATP lite assay. The class given is cell-based. As to conditions: human.
The target in series [5] is Voltage-gated inwardly rectifying potassium channel KCNH2 (Homo sapiens, UniProt Q12809). The series can be described thus: Inhibition of radioligand binding to human ERG expressed in HEK293 cell membranes by scintillation counting method.
Chain of Voltage-gated inwardly rectifying potassium channel KCNH2 (Q12809 whole entry): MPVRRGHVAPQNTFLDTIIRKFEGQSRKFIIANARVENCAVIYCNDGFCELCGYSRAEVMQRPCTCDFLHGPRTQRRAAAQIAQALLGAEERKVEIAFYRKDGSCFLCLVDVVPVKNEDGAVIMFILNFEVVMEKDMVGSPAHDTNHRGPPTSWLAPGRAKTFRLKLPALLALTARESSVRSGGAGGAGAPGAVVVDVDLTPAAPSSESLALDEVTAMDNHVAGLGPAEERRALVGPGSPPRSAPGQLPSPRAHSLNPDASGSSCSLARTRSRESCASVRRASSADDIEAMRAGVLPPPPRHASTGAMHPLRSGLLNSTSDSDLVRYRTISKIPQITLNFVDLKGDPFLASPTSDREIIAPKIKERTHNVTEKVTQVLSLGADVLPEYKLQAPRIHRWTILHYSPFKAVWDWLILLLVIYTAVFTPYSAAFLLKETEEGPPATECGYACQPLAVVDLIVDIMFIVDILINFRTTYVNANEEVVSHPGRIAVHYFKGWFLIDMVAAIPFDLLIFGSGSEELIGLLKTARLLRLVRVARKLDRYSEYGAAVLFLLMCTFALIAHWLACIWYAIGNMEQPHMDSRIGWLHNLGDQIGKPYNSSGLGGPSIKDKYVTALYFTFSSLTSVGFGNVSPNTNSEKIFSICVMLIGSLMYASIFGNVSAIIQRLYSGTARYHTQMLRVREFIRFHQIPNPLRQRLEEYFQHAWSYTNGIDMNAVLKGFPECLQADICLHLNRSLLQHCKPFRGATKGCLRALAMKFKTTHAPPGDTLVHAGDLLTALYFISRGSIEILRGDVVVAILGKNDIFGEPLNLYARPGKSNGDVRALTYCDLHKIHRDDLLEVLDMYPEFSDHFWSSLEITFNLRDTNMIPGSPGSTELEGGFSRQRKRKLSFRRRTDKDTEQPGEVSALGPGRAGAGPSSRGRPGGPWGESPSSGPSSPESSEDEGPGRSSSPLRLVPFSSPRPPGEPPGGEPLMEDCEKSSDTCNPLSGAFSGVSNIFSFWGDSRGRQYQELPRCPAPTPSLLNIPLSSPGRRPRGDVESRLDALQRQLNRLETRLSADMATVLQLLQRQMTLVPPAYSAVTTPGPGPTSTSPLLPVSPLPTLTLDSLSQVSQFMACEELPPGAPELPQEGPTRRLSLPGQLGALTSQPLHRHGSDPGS
The nature of series [6]: Metabolic stability in mouse liver microsomes assessed as compound metabolized at 1 uM after 15 mins. The class given is ADME, microsome. As to conditions: read-out: Drug metabolism. In short, it runs like this:
(§1)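 Mouse (M) or human (H) liver microsomes incubated with compound at 1 μM; percent metabolized after 15 min.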

Series [7] in a line: Metabolic stability in human liver microsomes assessed as compound metabolized at 1 uM after 15 mins. The class given is ADME, microsome. Particulars: read-out: Drug metabolism. An outline of the steps: as §1

The term CC50 denotes the concentration at which the toxic effect on the cells reaches its halfway point. For `CCCC[C@@H](CO)Nc1nc(N)nc2ccccc12`, the MEC was 0.24 µM in series [1], 0.02 µM in series [2] and 0.04 µM in series [3]. Also, the CC50 at 6 h in series [4] is over 24 µM.

With `CC[C@H](C)[C@@H](CO)Nc1nc(N)nc2ccccc12`, the MEC in series [1] was 1.34 µM; in series [2], 0.08 µM; in series [3] it was 0.14 µM. In addition, in series [4], the CC50 at 6 h was over 24 µM.

Take `CCC[C@H](CO)Nc1nc(N)nc2ccccc12`: the MEC is over 25 µM in series [1], 0.57 µM in series [2] and 2.36 µM in series [3]. The CC50 at 6 h in series [4] was over 24 µM.

Broadly, the IC50 is the concentration at which inhibition is half-maximal. As to `CCC[C@@H](CCO)Nc1nc(N)nc2cc(F)ccc12`, the MEC is 0.11 µM in series [1], 0.04 µM in series [2] and 4.8 µM in series [3]. Further, in series [4], the CC50 at 6 h is over 24 µM. In series [5], the IC50 came out at 9.1 µM. The metabolised at 0.25 h, 1 µM amounted to 100% in series [6] and 13% in series [7].

In the case of `CCC[C@@H](CO)Nc1nc(N)nc2ccccc12`, the MEC turned out to be 0.46 µM in series [1], 0.01 µM in series [2] and 0.04 µM in series [3]. In addition, in series [4], the CC50 at 6 h is over 24 µM.

On to `CCC[C@@H](CCO)Nc1nc(N)nc2cc(C)ccc12`, for which the results for the MEC in series [1], in series [2] and in series [3] were 0.06 µM, 0.05 µM and 0.39 µM, respectively. In addition, in series [4], the CC50 at 6 h was over 24 µM. Besides, in series [5], the IC50 was found to be 8.1 µM. In addition, the metabolised at 0.25 h, 1 µM in series [6] came out at 87%; in series [7], 44%.

For `CCC[C@@H](CCO)Nc1nc(N)nc2cccc(C)c12`, the figures for the MEC in series [1] and in series [2] were 0.22 µM and 0.14 µM, respectively. Besides, the cytotoxic concentration (CC50) at 6 h in series [4] is over 24 µM. For the same molecule, in series [5], the IC50 was 5.5 µM. Besides, the metabolised at 0.25 h, 1 µM in series [6] was 88%; in series [7], 44%.

Take `CCC[C@@H](CCO)Nc1nc(N)nc2ccc(F)cc12`: the results for the MEC in series [1] and in series [2] were 1.05 µM and 0.42 µM, respectively. In addition, in series [4], the CC50 at 6 h is over 24 µM. The values for the metabolised at 0.25 h, 1 µM in series [6] and in series [7] were 47% and 22%, respectively.

As for `CCCC[C@H](CO)Nc1nc(N)nc2ccccc12`, the MEC turned out to be 22.5 µM in series [1], 0.05 µM in series [2] and 0.16 µM in series [3]. In addition, the CC50 at 6 h in series [4] was over 24 µM.

Consider `CC(C)C[C@@H](CCO)Nc1nc(N)nc2ccccc12`, for which the MEC worked out at 1.83 µM in series [1], 0.69 µM in series [2] and 0.55 µM in series [3]. Further, the CC50 at 6 h in series [4] is over 24 µM.

Consider `CC[C@@H](CO)Nc1nc(N)nc2ccccc12`, for which the MEC was 3.9 µM in series [1], 0.19 µM in series [2] and 2.3 µM in series [3]. Also, the CC50 at 6 h in series [4] was over 24 µM.

For `CC(C)C[C@@H](CO)Nc1nc(N)nc2ccccc12`, the MEC worked out at 3.18 µM in series [1], 0.45 µM in series [2] and 0.71 µM in series [3]. In series [4], the CC50 at 6 h was over 24 µM.

As for `CCC[C@@H](CCO)Nc1nc(N)nc2cccc(F)c12`, the MEC stood at 0.22 µM in series [1] and 0.02 µM in series [2]. Besides, the half-maximal cytotoxic concentration (CC50) at 6 h in series [4] is over 24 µM. In series [5], this molecule showed an IC50 of 8.9 µM. The metabolised at 0.25 h, 1 µM in series [6] worked out at 47%; in series [7] it was 62%.

In the case of `CCC[C@@H](CCO)Nc1nc(N)nc2ccc(OC)cc12`, the MEC was 11.8 µM in series [1] and 2.97 µM in series [2]. Moreover, the cytotoxic concentration (CC50) at 6 h in series [4] was over 24 µM.

Regarding `CCCC[C@@H](CCO)Nc1nc(N)nc2cc(F)ccc12`, the MEC in series [1] stood at 0.04 µM; in series [2] it was 0.03 µM; in series [3] it was 0.04 µM. The CC50 at 6 h in series [4] is over 24 µM. In addition, the metabolised at 0.25 h, 1 µM in series [6] amounted to 91%; in series [7], 39%.

On to `CCCCNc1nc(N)nc2ccccc12`, for which the MEC in series [1] is 0.16 µM; in series [2], 0.06 µM; in series [3] it was 0.03 µM. The CC50 at 6 h in series [4] is over 24 µM.

Consider `CCCC[C@@H](CCO)Nc1nc(N)nc2cc(OC)ccc12`, for which the figures for the MEC in series [1], in series [2] and in series [3] were 0.16 µM, 0.16 µM and 0.04 µM, respectively. In addition, in series [4], the CC50 at 6 h was over 24 µM. The metabolised at 0.25 h, 1 µM came to 80% in series [6] and 37% in series [7].
